Experimental data gathered from unrelated publications.
Lines come from different studies, so protocols differ.
RAF1 Y340D/Y341D: RAF proto-oncogene serine/threonine-protein kinase (RAF1, Homo sapiens, UniProt P04049, Y340D/Y341D)
RAF1: RAF proto-oncogene serine/threonine-protein kinase (RAF1, Homo sapiens, UniProt P04049)

SMILES | target | effect on | mode | method | tested at | endpoint | result
C#Cc1n[nH]c2c(-c3cn(C(C)c4ccccn4)c(=O)[nH]c3=O)cc(F)cc12 (stereo not shown) | RAF1 Y340D/Y341D | enzyme activity | inhibitor |  | 1 µM | inhibition | 15.5%
Cn1cc(-c2cc(F)cc(N3CCn4c(cc5c4CCCC5)C3=O)c2CO)cc(Nc2ccc(N3CCN(C4COC4)CC3)cn2)c1=O | RAF1 Y340D/Y341D | enzyme activity | inhibitor |  | 0.1 µM | inhibition | 5%
Nc1ncc(-c2nc(N3CCOCC3)nc(N3CCOCC3)n2)c(C(F)F)n1 | RAF1 | binding |  | competition with immobilised ligand | 10 µM | remaining binding | 98%
C#Cc1n[nH]c2c(-c3cn([C@@H](C)c4ccccc4)c(=O)[nH]c3=O)cc(F)cc12 | RAF1 Y340D/Y341D | enzyme activity | inhibitor |  | 0.1 µM | inhibition | 4.4%
Cn1cc(-c2cccc(N3CCc4c(sc5c4CC(C)(C)C5)C3=O)c2CO)cc(Nc2ccncn2)c1=O | RAF1 Y340D/Y341D | enzyme activity | inhibitor |  | 1 µM | inhibition | 10%
CC(C)(C)c1cc(C=C(C#N)C#N)cc(Br)c1O | RAF1 | enzyme activity | inhibitor |  | 0.5 µM | remaining activity | 104%
Cc1nn(C)cc1-c1nc2c(N3CCN(Cc4ccc(Cl)cc4)CC3)c(Cl)cnc2[nH]1 | RAF1 | binding |  | competition with immobilised ligand | 1 µM | remaining binding | 69%
Cn1cncc1[C@](O)(COc1ccc(C#N)cc1-c1ccc(OC(F)(F)F)cc1)c1ccc(C#N)cc1 | RAF1 | cell-free assay |  | competition with immobilised ligand | 1 µM | remaining binding | 100%
COc1ncccc1-c1cnn2ccc(N3CCN(C(=O)OC(C)C)CC3)nc12 | RAF1 | binding |  | competition with immobilised ligand | 1 µM | remaining binding | 60%
O=c1[nH]c2ccccc2n1C1CCN(Cc2ccc(-c3[nH]c4cc5ncnc5cc4nc3-c3ccccc3)cc2)CC1 | RAF1 | cell-free assay |  |  | 0.5 µM | remaining signal | 94.7%
